# Assays:
# Spleen = experiment: Drug uptake in rat spleen measured at 15 and 60 mins; type: ADME, tissue-based; details: in vivo, 1 h
# In short: (§1)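 Whole-body biodistribution of the [18F]-labelled radioligand in rats, formulated in 10% EtOH/saline. Tissues sampled at 15 and 60 min post-dose. Activity expressed as average % injected dose per gram.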
# Muscle tissue = experiment: Drug uptake in rat muscle measured at 15 and 60 mins; type: ADME, tissue-based; details: in vivo, 1 h; in short: as §1
# Brain [1] = experiment: Drug uptake in rat brain after 10 to 30 mins by microPET analysis; type: ADME, tissue-based; details: in vivo
# In short: (§2)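 In vivo microPET imaging of rat head and neck after dosing with the [18F] radioligand. Brain uptake followed from the first 10 min through 30 min on sagittal images. Skull bone uptake checked for defluorination.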
# Brain [2] = experiment: Drug uptake in rat brain measured at 15 and 60 mins; type: ADME, tissue-based; details: in vivo, 1 h; in short: as §1
# Liver = experiment: Drug uptake in rat liver measured at 15 and 60 mins; type: ADME, tissue-based; details: in vivo, 1 h; in short: as §1
# Heart = experiment: Drug uptake in rat heart measured at 15 and 60 mins; type: ADME, tissue-based; details: in vivo, 1 h; in short: as §1
# Blood = experiment: Drug uptake in rat blood measured at 15 and 60 mins; type: ADME, tissue-based; details: 1 h; in short: as §1
# Lung = experiment: Drug uptake in rat lung measured at 15 and 60 mins; type: ADME, tissue-based; details: in vivo, 1 h; in short: as §1
# [3] = Drug uptake in rat tibia measured at 15 and 60 mins; type: ADME, tissue-based; details: in vivo, 1 h; in short: as §1
# Kidney = experiment: Drug uptake in rat kidney measured at 15 and 60 mins; type: ADME, tissue-based; details: in vivo, 1 h; in short: as §1
# Brain [4] = experiment: Drug uptake in rat brain up to 10 mins by microPET analysis; type: ADME, tissue-based; details: in vivo; in short: as §2
# Intestine = experiment: Drug uptake in rat small intestine measured at 15 and 60 mins; type: ADME, tissue-based; details: in vivo, 1 h; in short: as §1
# [5] = molecular target: T1, Corticotropin-releasing factor receptor 1 (Homo sapiens, UniProt P34998); experiment: Binding affinity to CRFR1 by autoradiography
# T1 sequence (P34998 whole entry): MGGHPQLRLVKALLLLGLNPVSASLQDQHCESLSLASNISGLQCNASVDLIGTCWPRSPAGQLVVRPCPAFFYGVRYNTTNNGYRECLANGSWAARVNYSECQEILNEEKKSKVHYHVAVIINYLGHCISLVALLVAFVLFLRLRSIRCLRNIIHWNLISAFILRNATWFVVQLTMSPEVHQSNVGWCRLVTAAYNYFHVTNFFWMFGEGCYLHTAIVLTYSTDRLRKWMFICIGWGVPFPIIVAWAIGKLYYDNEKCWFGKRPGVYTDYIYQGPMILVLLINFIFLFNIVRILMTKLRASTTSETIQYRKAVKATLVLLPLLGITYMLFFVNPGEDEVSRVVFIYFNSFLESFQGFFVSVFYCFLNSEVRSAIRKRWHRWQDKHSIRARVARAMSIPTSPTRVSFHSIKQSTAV
# In short: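 In vitro autoradiography on fresh 20 µm sagittal brain sections from adult male Sprague–Dawley rats. Sections preincubated 10 min in 50 mM HEPES, 10 mM MgCl2, EGTA, pH 7.4, then incubated with 1.3 nM [18F] radioligand at 22–24 °C for 40 min. Washed 2 min in ice-cold PBS, pH 7.4.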
# [6] = Octanol-phosphate buffer partition coefficient, log D of the compound at pH 7.4 by shake flask method; type: physicochemical
# In short: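 Shake-flask method. Octanol and 25 mM phosphate buffer (pH ~7.4) mixed and allowed to saturate overnight. Compound (1.0 mg in 1 mL octanol) added to 50 mL octanol-saturated buffer, shaken intensely 30–40 min, then layers left to separate. Each layer analysed twice by HPLC.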
# [7] = Unbound fraction in rat plasma after 3 hrs by equilibrium dialysis method; type: ADME, cell-free
# In short: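 Equilibrium dialysis of rat plasma spiked with compound against isotonic phosphate buffer, 3 h at 37 °C. Buffer and plasma concentrations measured by LC/MS/MS. Unbound fraction taken as the buffer/plasma concentration ratio.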
# Liver microsomes [8] = experiment: Drug metabolism in human liver microsomes assessed as compound depletion per mg of protein at 3 uM; type: ADME, Microsome
# In short: (§3)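 Liver microsomes (1 mg/ml protein) incubated with 3 µM compound and 1.3 mM NADPH at 37 °C in 100 mM sodium phosphate buffer, pH 7.4. Final solvent 0.015% DMSO, 0.985% acetonitrile. Stopped at 0 and 10 min, compound measured by LC/MS/MS. Reported as depletion rate, pmol/min/mg protein.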
# [9] = molecular target: T2, Corticotropin-releasing factor receptor 1 (Rattus norvegicus, UniProt P35353); experiment: Displacement of [125I]-o-CRF from CRFR1 in rat frontal cortex after 2 hrs by gamma counter; type: tissue-based
# T2 sequence (P35353 whole entry): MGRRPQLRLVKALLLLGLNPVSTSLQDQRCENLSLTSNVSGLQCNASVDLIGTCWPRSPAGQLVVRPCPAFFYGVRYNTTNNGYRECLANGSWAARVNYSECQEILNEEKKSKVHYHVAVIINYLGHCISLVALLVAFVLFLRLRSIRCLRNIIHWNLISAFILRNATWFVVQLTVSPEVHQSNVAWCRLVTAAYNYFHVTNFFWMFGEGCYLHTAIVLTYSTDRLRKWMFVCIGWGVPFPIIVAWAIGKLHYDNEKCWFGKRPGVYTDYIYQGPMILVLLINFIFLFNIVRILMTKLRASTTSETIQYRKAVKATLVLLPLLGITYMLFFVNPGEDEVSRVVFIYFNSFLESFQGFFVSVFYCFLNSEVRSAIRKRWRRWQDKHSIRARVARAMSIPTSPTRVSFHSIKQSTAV
# In short: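 Rat frontal cortex homogenate (25 µg/well), prepared in 50 mM HEPES pH 7.0, 10 mM MgCl2, 2 mM EGTA, protease inhibitors, 0.005% Triton X-100, bacitracin, 0.1% ovalbumin. Incubated with 150 pM [125I]-o-CRF and compounds for 2 h at 21 °C. Separated by rapid filtration on PEI-pretreated glass fiber filters, washed with ice-cold PBS/0.01% Triton X-100. Specific binding inhibition gives Ki.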
# Liver microsomes [10] = experiment: Drug metabolism in rat liver microsomes assessed as compound depletion per mg of protein at 3 uM; type: ADME, Microsome; in short: as §3
# [11] = Metabolic stability in baboon plasma assessed as compound remaining after 9 and 13 mins; type: ADME, cell-free; details: papio anubis, read-out: Stability
# [12] = molecular target: T3, Corticotropin-releasing factor receptor 1 (Rattus norvegicus) (UniProt P35353); experiment: Binding affinity to CRFR1 in Sprague-Dawley rat cerebellum at 1.3 nM after 40 mins by autoradiography; details: tested as the 18F-labelled form
# T3 sequence (whole entry): T2 sequence (P35353 whole entry)
# In short: (§4)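 Fresh 20 µm-thick sagittal brain sections from adult male Sprague–Dawley rats. Sections were preincubated 10 min in 50 mM HEPES, 10 mM MgCl₂, […], pH 7.4, then incubated 40 min at 22–24 °C with 1.3 nM [¹⁸F]-radioligand (1.3 mCi/mL) in the same buffer. Slides were washed 2 min in ice-cold PBS (pH 7.4) and imaged by in vitro autoradiography.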
# [13] = molecular target: T3, Corticotropin-releasing factor receptor 1 (Rattus norvegicus); experiment: Binding affinity to CRFR1 in Sprague-Dawley rat neocortex at 1.3 nM after 40 mins by autoradiography; details: tested as the 18F-labelled form; in short: as §4
logD [6],Drug metabolism (Liver microsomes [8]),IC50 [9],Drug metabolism (Liver microsomes [10]),Structure (SMILES),further results
–,–,–,–,COC[C@@H](C1CC1)n1cc(Cl)nc(Nc2cc(C)c(OCC[18F])cc2C)c1=O,Drug uptake (Spleen): Active; Drug uptake (Muscle tissue): Active; Drug uptake (Brain [1]): Not Active; Drug uptake (Brain [2]): Active; Drug uptake (Liver): Active; Drug uptake (Heart): Active; Drug uptake (Blood): Active; Drug uptake (Lung): Active; Drug uptake [3]: Active; Drug uptake (Kidney): Active; Drug uptake (Brain [4]): Active; Drug uptake (Intestine): Active
–,–,–,–,CCC(COC)n1nnc2c(Nc3ccc(O[11CH3])cc3C)nc(C)cc21 (centres undefined),Ki [5]: 1.7 nM
2.9,0.22 pmol/min,4.3 nM,0.26 pmol/min,COCC(COC)n1cc(Br)nc(Nc2c(C)cc(OCF)cc2C)c1=O,fraction unbound at 3 h [7]: 0.03
–,–,–,–,CCCN(CCC)c1cc(C)nc2c(-c3ccc(N(C)[11CH3])nc3)c(C)nn12,Ki [5]: 1.7 nM; remaining at 13 min [11]: 50%
3.4,0.06 pmol/min,0.88 nM,0.19 pmol/min,COC[C@@H](C)n1cc(Cl)nc(Nc2cc(C)c(OC)cc2C)c1=O,–
3.1,0.07 pmol/min,210 nM,0.12 pmol/min,COCC(COC)n1cc(Cl)nc(Nc2c(Cl)cc(OCCF)cc2Cl)c1=O,–
–,–,–,–,COCCN(CCOC)c1nc(C)nc2c(-c3ccc([76Br])cc3Cl)c(C)nn12,Ki [5]: 2 nM
3.1,–,5.4 nM,–,COCC(COC)n1cc(Cl)nc(Nc2c(Cl)cc(OCF)cc2Cl)c1=O,–
3.1,–,4.1 nM,–,COC[C@@H](C1CC1)n1cc(Cl)nc(Nc2cc(C)c(OCF)cc2C)c1=O,–
3.8,0.07 pmol/min,0.68 nM,0.14 pmol/min,COCC(COC)n1cc(Br)nc(Nc2cc(C)c(OC)cc2C)c1=O,–
3.7,0.07 pmol/min,2.4 nM,0.12 pmol/min,COC[C@@H](C1CC1)n1cc(Cl)nc(Nc2cc(C)c(OCCF)cc2C)c1=O,Activity [12]: 19%; Activity [13]: 18%
3.4,0.03 pmol/min,5 nM,0.17 pmol/min,COCC(COC)n1cc(Cl)nc(Nc2c(Cl)cc(OC)cc2Cl)c1=O,–
2.8,–,7.8 nM,–,COCC(COC)n1cc(Br)nc(Nc2c(C)cc(OC)cc2C)c1=O,fraction unbound at 3 h [7]: 0.03
–,–,–,–,COCCN(CCO[11CH3])Cc1cc(C)nc2c(-c3ccc(Cl)cc3Cl)c(C)nn12 [[11C]DMP-696],Ki [5]: 1.7 nM; remaining at 13 min [11]: 50%
–,0.17 pmol/min,–,0.23 pmol/min,COC[C@@H](C1CC1)n1cc(Cl)nc(Nc2cc(C)c(OC)cc2C)c1=O,–
